An excerpt weighted towards active compounds, which were near 2.4% of everything screened.
E-sel inducer: induces E-selectin expression in human endothelial cells. P16581. HUVEC E-selectin immunofluorescence imaging; normalized: neutral wells 0, TNF-alpha wells 100. activation, % at 7.58 µM. 260,000 compounds, 0.37% hits. AID 686992;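 active = mean E-selectin-positive cell signal at least 10% of the positive control, reached in at least 60% of replicates, without over 20% cell loss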
Target sequence (P16581 whole entry, looked up): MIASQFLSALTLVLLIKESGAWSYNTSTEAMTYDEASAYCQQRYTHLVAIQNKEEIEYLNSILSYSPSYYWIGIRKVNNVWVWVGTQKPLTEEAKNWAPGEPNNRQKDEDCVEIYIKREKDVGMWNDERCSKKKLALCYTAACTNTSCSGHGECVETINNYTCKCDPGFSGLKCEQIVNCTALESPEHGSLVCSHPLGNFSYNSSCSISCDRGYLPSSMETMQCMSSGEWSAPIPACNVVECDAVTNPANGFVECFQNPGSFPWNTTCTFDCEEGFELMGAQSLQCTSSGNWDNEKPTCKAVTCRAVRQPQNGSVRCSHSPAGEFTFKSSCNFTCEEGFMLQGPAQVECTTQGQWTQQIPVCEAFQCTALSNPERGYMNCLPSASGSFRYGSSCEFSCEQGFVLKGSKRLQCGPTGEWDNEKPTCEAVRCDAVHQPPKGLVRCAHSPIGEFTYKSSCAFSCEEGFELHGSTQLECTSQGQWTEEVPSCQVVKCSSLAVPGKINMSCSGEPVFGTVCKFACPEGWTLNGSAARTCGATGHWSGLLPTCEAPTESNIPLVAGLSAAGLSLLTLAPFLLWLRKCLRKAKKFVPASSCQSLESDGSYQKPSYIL
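Test system – human umbilical vein endothelial cells (HUVEC), E-selectin induction · Input – 3,000 HUVEC seeded per well · Buffer or medium – EGM-2, gelatin · Compound dosing – single-point compound dose · Detection – immunofluorescence imaging · Measure – percent E-selectin-positive cells · Controls – TNF-alpha high, DMSO low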
LGR2 antag: blocks bursicon-induced cAMP signaling via Drosophila LGR2 | inhibition, % at 9.99 µM | 380,000 compounds, 0.35% hits | HEK293 LGR2, CRE-luciferase, bursicon-stimulated, 4 h;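 active = drop in luminescence signal, shown as inhibition above about 50% in the replicate tests, limit read from the data, passing the limit was not always enough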;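 note: agonist challenge used bursicon conditioned medium at about half maximal strength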
EWS-Fli inh: EWS/Fli transcriptional activity inhibition | 350,000 compounds, 0.67% hits | inhibition, % at 12.6 µM | A673 NR0B1-luciferase reporter, viability-normalised | AID 651661;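 active = mean inhibition of at least 50% after viability correction, with every replicate also passing that limit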;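 note: firefly luciferase signal divided by Alamar Blue viability fluorescence both relative to DMSO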
Ecoli rRNA inh: inhibits bacterial ribosomal RNA function over humanized ribosomes. E. coli WT GFP vs humanized-ribosome RFP mutants, fluorescence, 24 h; stronger effect = lower value; DMSO median 0, no signal -100. GFP signal change (wild-type ribosome), % (concentration not given with the values). 350,000 compounds, 1.6% hits;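 active = significant combined selectivity score with lowered wild-type GFP, culture density cut under 30%, mutant RFP and density less affected; inactive = any of these conditions unmet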
An asterisk follows results filed as active; ! = not active in a repeat.

CCN1CCN(Cc2ccc(NC(=O)c3cc(NC(=O)c4cc5cccc(OC)c5o4)cc(OC)c3)cc2C(F)(F)F)CC1 was read as E-sel inducer 0, LGR2 antag 12, EWS-Fli inh 53*! and Ecoli rRNA inh -27.
`O=C(c1cc(=O)[nH]c2ccccc12)N1CCN(c2ccc([N+](=O)[O-])cc2)CC1` gave E-sel inducer 33*, LGR2 antag 17, EWS-Fli inh 1 and Ecoli rRNA inh 2.
`CCNC(=O)C[C@H]1C=C[C@H](NC(=O)C2CCC2)[C@H](CO)O1` gave E-sel inducer -1, LGR2 antag -5, EWS-Fli inh 3 and Ecoli rRNA inh 2.
O=C(Nc1ccc(S(=O)(=O)N2CCCC2)cc1)c1ccc([N+](=O)[O-])o1 was read as LGR2 antag 2 and Ecoli rRNA inh 0.
O=C(CSc1nnnn1C1CCCCC1)NCc1cccs1 was read as LGR2 antag -19, EWS-Fli inh 9 and Ecoli rRNA inh -1.
`Cc1cccc2cc(-c3ccccc3)c(-c3ccccc3)c[n+]12` gave E-sel inducer 0, LGR2 antag 3, EWS-Fli inh 17 and Ecoli rRNA inh -42*.
For Cc1cc2oc(C(=O)Nc3ccc(S(=O)(=O)Nc4onc(C)c4C)cc3)cc(=O)c2cc1Cl the results were LGR2 antag 9, EWS-Fli inh 4 and Ecoli rRNA inh -30*.
`CCCOc1ccc(-c2cc3onc(-c4ccccc4)c3c(=O)n2C)cc1` gave E-sel inducer 0, LGR2 antag -1, EWS-Fli inh 62* and Ecoli rRNA inh 11.
For C[C@@H]1CN([C@H](C)CO)C(=O)c2cc(NS(=O)(=O)c3cn(C)cn3)ccc2O[C@@H](C)CCCCO[C@H]1CN(C)C(=O)Nc1ccc2c(c1)OCO2 the results were E-sel inducer 0, LGR2 antag 15, EWS-Fli inh 14 and Ecoli rRNA inh -2.
`COC(=O)c1ccc2nc(Nc3nc4ccc(F)cc4s3)sc2c1` gave EWS-Fli inh 77* and Ecoli rRNA inh -1.
Screening O=C(NC1CCCC1)[C@@H]1[C@@H](CO)[C@@H]2Cn3c(cccc3=O)[C@@H]2N1CC1CCOCC1 returned E-sel inducer 0, LGR2 antag -9, EWS-Fli inh -4 and Ecoli rRNA inh 5.
C[C@@H]1CN([C@H](C)CO)C(=O)Cc2cc(NC(=O)Nc3ccc(F)cc3)ccc2O[C@H]1CN(C)S(=O)(=O)c1ccccc1 was read as E-sel inducer -3, LGR2 antag 17, EWS-Fli inh -2 and Ecoli rRNA inh -7.
Screening O=C(CC(F)(F)F)N1C[C@@H]2[C@H](c3ccccc31)[C@@H](CO)N2C(=O)Cc1ccccc1 returned E-sel inducer 0, LGR2 antag 5, EWS-Fli inh 0 and Ecoli rRNA inh -6.
For Cc1n[nH]c(C)c1Sc1ccccc1[N+](=O)[O-] the results were E-sel inducer 5, LGR2 antag 7, EWS-Fli inh 4 and Ecoli rRNA inh -34*.
COc1ccccc1N1CCN(C(=O)c2oc3ccc(F)cc3c2C)CC1 was read as LGR2 antag 6, EWS-Fli inh 11 and Ecoli rRNA inh -36*.
CC1CC(C)CN(C(=O)c2ccc(-c3ccc([N+](=O)[O-])cc3)o2)C1 (stereo unspecified) was read as E-sel inducer 2, LGR2 antag 6, EWS-Fli inh -55 and Ecoli rRNA inh -21*.
`C[C@H]1CN([C@@H](C)CO)C(=O)c2cc(N(C)C)ccc2O[C@H]1CN(C)C(=O)Nc1ccccc1` gave LGR2 antag -3, EWS-Fli inh 1 and Ecoli rRNA inh 5.
`Cc1ccc(S(=O)(=O)N2[C@@H](Cc3ccccc3)CO[C@H]2CC(=O)c2cccc3ccccc23)cc1` gave E-sel inducer 1, LGR2 antag 0, EWS-Fli inh -6 and Ecoli rRNA inh 15.
Screening CC1(C(=O)NS(=O)(=O)c2ccc(Cl)cc2)CCN1C(=O)CCc1ccc(Cl)cc1Cl (stereo unspecified) returned E-sel inducer 0, LGR2 antag 17, EWS-Fli inh 1 and Ecoli rRNA inh -30*.
For CN/N=C(\Cc1nc2ccccc2[nH]1)c1ccc([N+](=O)[O-])cc1 the results were E-sel inducer 5, LGR2 antag -25, EWS-Fli inh -20 and Ecoli rRNA inh -22*.
`Cc1cc(/C=N/n2cnnc2)c(C)n1-c1ccc(OCc2ccccc2F)cc1` gave LGR2 antag 19, EWS-Fli inh 8 and Ecoli rRNA inh -43*.
For O=[N+]([O-])c1cccc(NC(=S)N2CCc3ccccc3C2)c1 the results were E-sel inducer 2, LGR2 antag -48, EWS-Fli inh -35 and Ecoli rRNA inh -31*.
For C[C@@H]1CN([C@H](C)CO)C(=O)c2cc(NC(=O)Nc3cccc4ccccc34)ccc2O[C@@H]1CN(C)CC1CCCCC1 the results were E-sel inducer -11, LGR2 antag 10, EWS-Fli inh 70* and Ecoli rRNA inh 1.
For Cc1nonc1C(=O)N/N=C/c1ccc(O)cc1O the results were LGR2 antag 26, EWS-Fli inh 0 and Ecoli rRNA inh -22*.
O=C(O)c1cccc(COc2ccccc2Cl)c1 was read as LGR2 antag 101*, EWS-Fli inh 86* and Ecoli rRNA inh -9.
For COc1ccc(/C=C2\CCC/C(=C\C=N\N(C)C)C2=O)cc1 the results were LGR2 antag -8, EWS-Fli inh 18 and Ecoli rRNA inh -20*.
O=c1oc2ccccc2c(Cl)c1CN1CCCCC1 was read as E-sel inducer 0, LGR2 antag 4, EWS-Fli inh -17 and Ecoli rRNA inh -19.
Screening Cc1cc(-c2nnc(SCC(=O)Nc3nc(-c4ccc(Cl)cc4)cs3)o2)no1 returned E-sel inducer 0, LGR2 antag 23, EWS-Fli inh -19 and Ecoli rRNA inh -33*.
For O=C(Nc1ccc2oc(Cc3ccc(Cl)cc3)nc2c1)c1cccnc1 the results were LGR2 antag 14 and Ecoli rRNA inh -14.
Screening Cn1c(N=Nc2ccccc2)nc2ccccc21 returned EWS-Fli inh 17.
